This is a sample that favours compounds with a hit; in the whole collection about 2.9% have one here.
Dynein cargo inh – inhibitors of GR-EGFP nuclear translocation, primary screen, dynein cargo transport inhibitor project, imaging, high-content, 3617.4 mouse cells; test concentration mostly 20 µM; stimulated with dexamethasone, 1 µM; stronger effect = lower value; z-score, hits read low; actives 0.47% (n = 220,000);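 active = plate z-score of nuclear minus cytoplasmic receptor signal below a set negative limit, without overly bright fluorescence or cell loss, cut at about -3.5 in these data, passing the limit was not always enough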;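 also: z-score of nuclear minus cytoplasmic ring GR-EGFP intensity difference per well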
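Also added: dexamethasone, 1.0 µM final. Medium: tet-free, stripped-serum medium. Detection: fixed, Hoechst-stained cells imaged at 10x for EGFP. Read-out: nuclear-to-cytoplasmic GR-EGFP distribution per well. Times: induction 48 h, compound 1 h, agonist 30 min.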
MEKK2 WT-MEK5 – modulators of MEK5 binding to wildtype MEKK2, primary screen, biochemical, multiplex bead flow cytometry, Alexa488-MEK5; Mitogen-activated protein kinase kinase kinase 2 (Homo sapiens), Q9Y2U5; Alexa488-MEK5 binding to MEKK2 WT; actives lie on both sides; binding response (% of control), % at 10 µM; actives 1.1% (n = 290,000); AID 1531, 2009; in the data active = binding response below about 67% or above about 130%
MEKK2mut PB1 HTS – MEK5 binding signal on mutant MEKK2 PB1, primary screen, biochemical, multiplex bead flow cytometry, Alexa488-MEK5 | percent response, % at 10 µM | actives 0.35% (n = 290,000) | Alexa488-MEK5 binding to MEKK2 mutant | AID 1530, 2009; in the data active = percent response above about 24%, passing the limit was not always enough
B2AR ag – beta2AR agonists driving receptor internalization, primary screen, cell-based, FAP fluorogen, flow cytometry | Am2.2-beta2AR cells | response, % (concentration not given with the values) | AID 504454, 2011 | Beta-2 adrenergic receptor (Homo sapiens), P07550 | actives 0.43% (n = 340,000);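 active = response above a set limit, near 3 SD of response in nonfluorescent compounds, cut at about 42% in these data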
MEKK3 PB1 HTS – modulators of MEKK3-MEK5 PB1 binding, primary screen, biochemical, wildtype MEKK3, multiplex bead flow cytometry, Alexa488-MEK5; Mitogen-activated protein kinase kinase kinase 3 (Homo sapiens), Q99759; binding response (% of control), % at 10 µM; bead-based flow cytometry, Alexa488-MEK5 binding to MEKK3; actives lie on both sides; 0 = blocked by unlabeled MEK5, 100 = vehicle; actives 1.4% (n = 290,000);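 active = binding response more than 3 SD above or below the average of its plate-row segment, actives on both sides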;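 also: Alexa488 bead fluorescence after subtracting the streptavidin-only scavenger bead signal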
Target sequence (Q99759 whole entry, looked up): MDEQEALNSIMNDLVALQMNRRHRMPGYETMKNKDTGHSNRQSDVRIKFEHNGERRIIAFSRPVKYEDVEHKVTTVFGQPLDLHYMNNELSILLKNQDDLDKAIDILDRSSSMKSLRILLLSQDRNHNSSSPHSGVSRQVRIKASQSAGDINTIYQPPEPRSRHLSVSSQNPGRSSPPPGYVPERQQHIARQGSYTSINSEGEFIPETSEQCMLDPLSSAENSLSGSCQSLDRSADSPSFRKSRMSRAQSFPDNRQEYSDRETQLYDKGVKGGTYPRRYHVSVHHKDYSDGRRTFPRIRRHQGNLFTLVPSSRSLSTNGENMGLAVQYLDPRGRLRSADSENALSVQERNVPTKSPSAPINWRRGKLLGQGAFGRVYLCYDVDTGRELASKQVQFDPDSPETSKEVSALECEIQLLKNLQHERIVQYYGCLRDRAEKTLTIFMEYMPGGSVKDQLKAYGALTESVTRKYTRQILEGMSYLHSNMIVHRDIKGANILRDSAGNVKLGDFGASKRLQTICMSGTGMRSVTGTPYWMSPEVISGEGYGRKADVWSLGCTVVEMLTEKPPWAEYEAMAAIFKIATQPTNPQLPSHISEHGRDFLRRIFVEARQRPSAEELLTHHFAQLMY
ATG4B inh – ATG4B protease inhibitors, primary screen, biochemical, fluorescence, uHTS; inhibition, % at 8.33 µM; ATG4B cleavage of LC3-PLA2, NBD-HPC fluorescence, 1 h; actives 0.51% (n = 340,000); in the data active = inhibition above about 40%
MEKK2wt confirm – modulators of MEK5 binding to wildtype MEKK2, confirmation, biochemical, single concentration, multiplex bead flow cytometry; AID 1892, 2009; actives 2.4% (n = 5,900); Alexa488-MEK5 binding to MEKK2 WT; actives lie on both sides; shares compounds with MEKK3 PB1 HTS; binding response (% of control), % at 10 µM; in the data active = binding response below about 16% or above about 210%; inactive = in between
MEKK2mut confirm – mutant MEKK2 PB1-MEK5 binding signal retest – biochemical, single concentration, multiplex bead flow cytometry, confirmation; shares compounds with MEKK3 PB1 HTS; Alexa488-MEK5 binding to MEKK2 mutant; percent response, % at 10 µM; actives 2% (n = 5,900); AID 1893, 2009; in the data active = percent response mostly above about 71%, no sharp cut-off; inactive = mostly below about 38%;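 also: higher means compound restores mutant binding toward wildtype level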
MEKK3-MEK5 inh – MEKK3 wild-type PB1 binding to MEK5, inhibitors, confirmation, biochemical, bead multiplex flow cytometry, single concentration, wildtype; binding response (% of control), % at 10 µM; shares compounds with MEKK3 PB1 HTS; Alexa488-MEK5 binding to MEKK3; stronger effect = lower value; actives 1.8% (n = 5,900);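 active = binding response below 72% of control, or above a set upper limit, though filed actives all read lower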;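 also: 100% = DMSO only wells and 0% = binding blocked by excess unlabeled MEK5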
The depositor's hits bear a star; [ ] = dose if it differs, or a comment.

Screening COc1cc2nc(N(CCCN(C)C)C(=O)c3ccc(C(=O)c4ccccc4)cc3)sc2cc1OC returned B2AR ag -1.2 and ATG4B inh -0.9.
CC(=O)c1ccc(CCCCc2ccc(C(C)=O)cc2)cc1 was read as B2AR ag 4.7 and ATG4B inh -4.2.
`CC(C)N(CCNCC(O)COc1ccc(C(C)(C)c2ccccc2)cc1)C(C)C` (stereo not drawn) gave Dynein cargo inh -0.681, MEKK2 WT-MEK5 172.0*, MEKK2mut PB1 HTS 29.0, B2AR ag 16.3, MEKK3 PB1 HTS 109.0, ATG4B inh 2.2, MEKK2wt confirm 146.0, MEKK2mut confirm 33.0 and MEKK3-MEK5 inh 105.0.
Cc1nn2c(C(F)(F)F)c3c(nc2c1-c1ccccc1)CCC3 was read as Dynein cargo inh -0.957, MEKK2mut PB1 HTS -35.0, B2AR ag -4.3, MEKK3 PB1 HTS 1.0*[inhibitor], ATG4B inh -7.6, MEKK2wt confirm 103.0, MEKK2mut confirm 5.0 and MEKK3-MEK5 inh 104.0.
For CCOc1ccccc1C1C(C(=O)Nc2ccccc2OC)=C(C)Nc2nnnn21 (stereo not drawn) the results were Dynein cargo inh -0.59, MEKK2 WT-MEK5 111.0, MEKK2mut PB1 HTS 26.0*, B2AR ag -3.6, MEKK3 PB1 HTS 113.0, ATG4B inh -0.1, MEKK2wt confirm 101.0, MEKK2mut confirm 4.0 and MEKK3-MEK5 inh 100.0.
For Cc1ccccc1-n1c(O)c(/C=N/N2CCCCC2c2cccnc2)c(=O)[nH]c1=O (stereo not drawn) the results were Dynein cargo inh -0.292, MEKK2 WT-MEK5 105.0, MEKK2mut PB1 HTS 0.0, B2AR ag 7.9, MEKK3 PB1 HTS 173.0*, ATG4B inh -1.2, MEKK2wt confirm 104.0, MEKK2mut confirm 3.0 and MEKK3-MEK5 inh 101.0.
Screening CCn1c(C)nc2cc(C(=O)NNC(=S)Nc3ccc(Cl)cc3)ccc21 returned Dynein cargo inh -0.938, MEKK2 WT-MEK5 19.0*[inhibitor], MEKK2mut PB1 HTS -13.0, B2AR ag -0.9, MEKK3 PB1 HTS 25.0*[inhibitor], ATG4B inh -14.0, MEKK2wt confirm 97.0, MEKK2mut confirm 5.0 and MEKK3-MEK5 inh 101.0.
`Cc1ccc(S(=O)(=O)CCC(=O)OCC(=O)NCC(=O)Nc2c(C)cc(C)cc2C)cc1` gave B2AR ag -3.4 and ATG4B inh -6.8.
O=C(CN1C(=O)NC2(CCCCC2)C1=O)Oc1ccc2c(C(F)(F)F)cc(=O)oc2c1 was read as B2AR ag 4.9 and ATG4B inh 5.9.
Screening COc1ccc(-c2oc3ccc(-c4cc(OC)c(OC)c(OC)c4)cc3c2C#Cc2ccccn2)cc1 returned B2AR ag 19.1 and ATG4B inh 9.4.
CCCNC(=O)Cn1c(=O)/c(=C/c2ccc(-c3cccc([N+](=O)[O-])c3)o2)s/c1=C\C(=O)C(C)(C)C was read as B2AR ag -11.1 and ATG4B inh -2.4.
`Cc1cc(NC(=O)CCC(=O)N(c2ccccc2)C(C(=O)NC2CCCC2)c2ccccc2)no1` (stereo not drawn) gave Dynein cargo inh -0.103, MEKK2 WT-MEK5 101.0, MEKK2mut PB1 HTS 27.0*, B2AR ag -1.9, MEKK3 PB1 HTS 113.0, ATG4B inh 4.6, MEKK2wt confirm 100.0, MEKK2mut confirm 1.0 and MEKK3-MEK5 inh 104.0.
Screening CC1(C)C(=O)C2(CCCCC2)C(=O)OC1c1ccc(O)cc1 (stereo not drawn) returned Dynein cargo inh 0.227, MEKK2 WT-MEK5 93.0, MEKK2mut PB1 HTS -8.0, B2AR ag 3.7, MEKK3 PB1 HTS 93.0 and ATG4B inh 7.0.
Screening Cc1nn2c(N)csc2nc1=O returned Dynein cargo inh -0.884, MEKK2 WT-MEK5 69.0*[inhibitor], MEKK2mut PB1 HTS -6.0, MEKK3 PB1 HTS 62.0*[inhibitor], MEKK2wt confirm 59.0, MEKK2mut confirm -24.0 and MEKK3-MEK5 inh 51.0*.
Cc1cccn2c(NC(=O)c3cccs3)c(-c3ccccc3)nc12 was read as Dynein cargo inh -0.552, MEKK2 WT-MEK5 107.0, MEKK2mut PB1 HTS 1.0, B2AR ag 6.6, MEKK3 PB1 HTS 138.0*, ATG4B inh -6.5, MEKK2wt confirm 101.0, MEKK2mut confirm 3.0 and MEKK3-MEK5 inh 104.0.
For CCOC(=O)n1c(O)c(N=NC(N)=S)c2cc(C)ccc21 the results were Dynein cargo inh -0.627, MEKK2 WT-MEK5 69.0, MEKK2mut PB1 HTS -20.0, B2AR ag -1.2, MEKK3 PB1 HTS 68.0*[inhibitor], ATG4B inh -8.6, MEKK2wt confirm 104.0, MEKK2mut confirm 2.0 and MEKK3-MEK5 inh 103.0.
For COc1ccccc1NC(=S)NC(NC(=O)c1ccco1)C(Cl)(Cl)Cl (stereo not drawn) the results were Dynein cargo inh 0.645, MEKK2 WT-MEK5 100.0, MEKK2mut PB1 HTS 0.0, B2AR ag 1.8, MEKK3 PB1 HTS 129.0*, ATG4B inh 4.4, MEKK2wt confirm 101.0, MEKK2mut confirm 2.0 and MEKK3-MEK5 inh 105.0.
Cc1ccc(NC(=O)c2snc3c(=O)[nH]cnc23)cc1C was read as Dynein cargo inh 0.391, MEKK2 WT-MEK5 101.0, MEKK2mut PB1 HTS 3.0 and MEKK3 PB1 HTS 101.0.
For CN(Cc1cccc(C(F)(F)F)c1)Cc1nc(-c2cnccn2)no1 the results were Dynein cargo inh -1.16, MEKK2 WT-MEK5 100.0, MEKK2mut PB1 HTS -1.0, B2AR ag 5.7, MEKK3 PB1 HTS 100.0 and ATG4B inh 2.9.

Source: PubChem
